Laboratory results published in publication PMC4832855 (Cancer Science, 2016).
“And” between values parts separate entries of the source, which are not always exact repeats. Equal entries are not always repeated.

Experiments:
IR = IR (Homo sapiens, UniProt P06213); assay: Kinase inhibition profiling at 100 nmol/L; assay type: biochemical; details: read-out: Inhibition at 100 nmol/L
[1] = Plasma protein binding, equilibrium dialysis; assay type: in vitro ADME; details: human, pH 7.2
[2] = system: HT‐29/GFP human colon cancer cells; assay: Anti-proliferative activity; assay type: cell-based
AurB = AurB (Homo sapiens, UniProt Q96GD4); assay: Kinase inhibition profiling at 100 nmol/L; assay type: biochemical; details: read-out: Inhibition at 100 nmol/L
[3] = Phase I first-in-human study: pharmacokinetics; assay type: in vivo; details: for half-life / concentration at 1 day / concentration at 28 day / Cmax / Tmax / Vd/F: human, plasma; for Cmax: C max; for Tmax: T max; for Vd/F: VZ/F
[4] = system: insulin‐induced tyrosine phosphorylation of IR in HT‐29/GFP cells; assay: In vitro signal transduction assay; assay type: cell-based, human; details: 10 nmol/L, 2 hours
Outline: (§1)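 HT-29/GFP colon cancer cells in culture exposed to test compound, then stimulated with human IGF-1 or human insulin; receptor tyrosine phosphorylation and downstream signalling assessed across a concentration series.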

Jak2 = Jak2 (Homo sapiens, UniProt O60674); assay: Kinase inhibition profiling at 100 nmol/L; assay type: biochemical
Sequence of Jak2 (O60674 whole entry): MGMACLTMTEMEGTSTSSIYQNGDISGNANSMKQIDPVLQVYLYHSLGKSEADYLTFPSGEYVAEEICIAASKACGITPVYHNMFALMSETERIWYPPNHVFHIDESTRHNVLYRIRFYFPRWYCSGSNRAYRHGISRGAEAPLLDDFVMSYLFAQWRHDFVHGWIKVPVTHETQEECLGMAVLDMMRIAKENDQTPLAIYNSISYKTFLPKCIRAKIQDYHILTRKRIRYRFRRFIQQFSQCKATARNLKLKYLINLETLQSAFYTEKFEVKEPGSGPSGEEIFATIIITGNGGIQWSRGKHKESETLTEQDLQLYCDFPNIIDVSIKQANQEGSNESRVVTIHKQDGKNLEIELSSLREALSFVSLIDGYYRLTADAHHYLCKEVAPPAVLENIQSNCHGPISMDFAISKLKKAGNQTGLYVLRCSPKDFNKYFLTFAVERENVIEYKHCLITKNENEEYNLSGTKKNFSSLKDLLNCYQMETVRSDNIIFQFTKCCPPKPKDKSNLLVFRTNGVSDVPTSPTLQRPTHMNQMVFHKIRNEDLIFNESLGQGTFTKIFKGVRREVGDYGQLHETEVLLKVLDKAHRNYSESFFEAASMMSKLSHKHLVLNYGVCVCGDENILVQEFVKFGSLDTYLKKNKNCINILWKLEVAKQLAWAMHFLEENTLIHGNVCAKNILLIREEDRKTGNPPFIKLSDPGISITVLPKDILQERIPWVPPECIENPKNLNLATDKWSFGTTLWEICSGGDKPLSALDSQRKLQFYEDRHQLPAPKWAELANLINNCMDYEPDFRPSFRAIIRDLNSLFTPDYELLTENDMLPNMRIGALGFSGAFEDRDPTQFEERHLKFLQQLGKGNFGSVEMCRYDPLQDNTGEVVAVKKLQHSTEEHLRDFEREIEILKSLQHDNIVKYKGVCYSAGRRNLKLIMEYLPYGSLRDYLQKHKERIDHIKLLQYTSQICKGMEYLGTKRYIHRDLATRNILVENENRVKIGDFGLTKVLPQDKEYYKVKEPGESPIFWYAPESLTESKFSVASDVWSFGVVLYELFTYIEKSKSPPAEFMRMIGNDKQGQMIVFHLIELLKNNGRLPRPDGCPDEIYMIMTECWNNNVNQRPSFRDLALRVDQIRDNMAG

[5] = system: IGF‐1‐induced tyrosine phosphorylation of IGF‐1R in HT‐29/GFP cells; assay: In vitro signal transduction assay; assay type: cell-based, human; details: 30 nmol/L, 2 hours
Outline: as §1

[6] = system: phosphorylation of Erk in HT‐29/GFP cells; assay: In vitro signal transduction assay; assay type: cell-based, human; details: up to 30 nmol/L
Outline: as §1

IGF‐1R = IGF‐1R (Homo sapiens, UniProt P08069); assay: Kinase inhibition profiling at 100 nmol/L; assay type: biochemical; details: read-out: Inhibition at 100 nmol/L
p381 = assay: Kinase inhibition profiling at 100 nmol/L; assay type: biochemical, human; details: p381, 100 nmol/L
Src = Src (Homo sapiens, UniProt P12931); assay: Kinase inhibition profiling at 100 nmol/L; assay type: biochemical; details: read-out: Inhibition at 100 nmol/L
[7] = target: fms‐like tyrosine kinase‐3 (Homo sapiens, UniProt P36888); assay: Kinase inhibition profiling at 100 nmol/L; assay type: biochemical; details: read-out: Inhibition at 100 nmol/L
Sequence of fms‐like tyrosine kinase‐3 (P36888 27-993): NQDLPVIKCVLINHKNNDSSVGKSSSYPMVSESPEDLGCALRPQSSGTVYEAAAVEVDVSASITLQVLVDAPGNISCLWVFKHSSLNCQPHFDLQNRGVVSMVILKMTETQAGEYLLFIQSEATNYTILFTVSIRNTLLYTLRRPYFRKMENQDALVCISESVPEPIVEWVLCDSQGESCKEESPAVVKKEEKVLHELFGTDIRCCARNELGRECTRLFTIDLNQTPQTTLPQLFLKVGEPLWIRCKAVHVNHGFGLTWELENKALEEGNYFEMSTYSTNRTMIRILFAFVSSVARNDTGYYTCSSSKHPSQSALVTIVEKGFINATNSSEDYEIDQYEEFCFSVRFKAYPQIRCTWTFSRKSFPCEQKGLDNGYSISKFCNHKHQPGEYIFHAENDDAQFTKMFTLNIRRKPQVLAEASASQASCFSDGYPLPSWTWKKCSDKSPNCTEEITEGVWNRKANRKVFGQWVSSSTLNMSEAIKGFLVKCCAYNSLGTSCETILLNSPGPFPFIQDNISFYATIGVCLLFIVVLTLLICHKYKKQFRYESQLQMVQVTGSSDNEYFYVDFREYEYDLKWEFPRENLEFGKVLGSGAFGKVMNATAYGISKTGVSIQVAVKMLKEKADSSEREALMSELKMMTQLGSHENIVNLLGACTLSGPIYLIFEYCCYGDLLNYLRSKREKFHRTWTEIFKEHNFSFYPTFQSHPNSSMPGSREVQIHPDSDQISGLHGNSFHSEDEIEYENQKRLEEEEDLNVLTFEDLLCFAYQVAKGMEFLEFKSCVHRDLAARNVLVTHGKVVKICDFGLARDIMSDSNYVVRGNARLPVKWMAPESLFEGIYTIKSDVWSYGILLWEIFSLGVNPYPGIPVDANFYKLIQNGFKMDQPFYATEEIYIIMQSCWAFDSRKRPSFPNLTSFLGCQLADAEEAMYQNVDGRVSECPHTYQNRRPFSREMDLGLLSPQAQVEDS

advanced solid tumors = assay: Phase I first-in-human study: response; assay type: in vivo
Outline: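 Open-label phase I in patients with refractory advanced solid tumours; oral once daily after overnight fast for 28 days, 1-week observation, then continuous daily dosing; response assessed every 8 weeks by RECIST version 1.0.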

[8] = system: panel of human malignant cell lines; assay: Correlation of antiproliferative activity with anti‐IGF‐1 antibody KM1468; assay type: cell-based; details: range of human malignant cell lines (Fig. S1a)
focal adhesion kinase = focal adhesion kinase (Homo sapiens, UniProt Q05397); assay: Kinase inhibition profiling at 100 nmol/L; assay type: biochemical; details: read-out: Inhibition at 100 nmol/L
Sequence of focal adhesion kinase (Q05397 whole entry): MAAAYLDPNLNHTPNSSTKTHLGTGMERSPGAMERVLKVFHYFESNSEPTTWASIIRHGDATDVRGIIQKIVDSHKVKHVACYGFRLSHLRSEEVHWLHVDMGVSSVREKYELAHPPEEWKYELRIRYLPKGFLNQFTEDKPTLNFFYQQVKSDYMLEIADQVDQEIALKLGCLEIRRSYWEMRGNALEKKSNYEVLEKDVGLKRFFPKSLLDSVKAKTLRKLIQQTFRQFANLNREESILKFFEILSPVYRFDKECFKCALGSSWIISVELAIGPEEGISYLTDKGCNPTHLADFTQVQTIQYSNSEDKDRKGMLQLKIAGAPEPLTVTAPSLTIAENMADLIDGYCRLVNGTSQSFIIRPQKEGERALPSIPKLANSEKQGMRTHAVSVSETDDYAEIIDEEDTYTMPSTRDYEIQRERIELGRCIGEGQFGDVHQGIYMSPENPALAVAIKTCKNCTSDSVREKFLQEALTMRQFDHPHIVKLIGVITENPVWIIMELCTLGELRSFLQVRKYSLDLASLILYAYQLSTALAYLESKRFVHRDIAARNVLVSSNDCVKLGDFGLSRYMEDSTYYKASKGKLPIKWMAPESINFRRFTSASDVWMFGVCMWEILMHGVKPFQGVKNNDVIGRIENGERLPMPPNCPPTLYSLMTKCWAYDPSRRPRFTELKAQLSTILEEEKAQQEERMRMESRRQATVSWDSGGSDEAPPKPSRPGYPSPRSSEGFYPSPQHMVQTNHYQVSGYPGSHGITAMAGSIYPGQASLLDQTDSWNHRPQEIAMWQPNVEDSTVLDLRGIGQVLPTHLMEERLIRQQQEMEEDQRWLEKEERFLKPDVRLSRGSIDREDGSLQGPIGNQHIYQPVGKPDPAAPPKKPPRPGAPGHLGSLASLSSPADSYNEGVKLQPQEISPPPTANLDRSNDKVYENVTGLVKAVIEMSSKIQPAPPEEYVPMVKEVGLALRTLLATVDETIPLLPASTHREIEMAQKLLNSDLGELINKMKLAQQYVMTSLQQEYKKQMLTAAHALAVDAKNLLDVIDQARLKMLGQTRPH

TrkA = TrkA (Homo sapiens, UniProt P04629); assay: Kinase inhibition profiling at 100 nmol/L; assay type: biochemical
Sequence of TrkA (P04629 33-796): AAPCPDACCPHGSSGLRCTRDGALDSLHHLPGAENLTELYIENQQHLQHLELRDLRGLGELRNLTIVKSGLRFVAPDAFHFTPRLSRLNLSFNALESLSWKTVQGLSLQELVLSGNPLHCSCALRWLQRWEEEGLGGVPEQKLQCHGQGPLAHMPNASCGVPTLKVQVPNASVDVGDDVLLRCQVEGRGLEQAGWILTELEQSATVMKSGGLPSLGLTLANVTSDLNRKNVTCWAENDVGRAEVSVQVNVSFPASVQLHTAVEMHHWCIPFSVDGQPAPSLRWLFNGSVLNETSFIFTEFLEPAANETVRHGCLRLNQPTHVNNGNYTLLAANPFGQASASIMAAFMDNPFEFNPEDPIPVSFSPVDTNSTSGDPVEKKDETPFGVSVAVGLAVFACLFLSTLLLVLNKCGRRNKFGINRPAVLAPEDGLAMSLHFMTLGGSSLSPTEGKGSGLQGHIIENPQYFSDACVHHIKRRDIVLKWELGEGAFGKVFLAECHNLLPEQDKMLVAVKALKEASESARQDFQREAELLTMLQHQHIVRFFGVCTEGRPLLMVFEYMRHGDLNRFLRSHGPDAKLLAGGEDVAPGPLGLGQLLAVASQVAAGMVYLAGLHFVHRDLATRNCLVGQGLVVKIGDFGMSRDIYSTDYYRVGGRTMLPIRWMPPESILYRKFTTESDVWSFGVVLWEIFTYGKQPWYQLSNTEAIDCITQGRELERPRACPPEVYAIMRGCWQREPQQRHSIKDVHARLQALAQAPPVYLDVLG

Btc = assay: Kinase inhibition profiling at 100 nmol/L; assay type: biochemical, human
[9] = system: phosphorylation of AKT in HT‐29/GFP cells; assay: In vitro signal transduction assay; assay type: cell-based, human; details: same concentration ranges (up to 30 nmol/L)
Outline: as §1

EGFR = EGFR (Homo sapiens, UniProt P00533); assay: Kinase inhibition profiling at 100 nmol/L; assay type: biochemical; details: read-out: Inhibition at 100 nmol/L
Sequence of EGFR (P00533 25-1210): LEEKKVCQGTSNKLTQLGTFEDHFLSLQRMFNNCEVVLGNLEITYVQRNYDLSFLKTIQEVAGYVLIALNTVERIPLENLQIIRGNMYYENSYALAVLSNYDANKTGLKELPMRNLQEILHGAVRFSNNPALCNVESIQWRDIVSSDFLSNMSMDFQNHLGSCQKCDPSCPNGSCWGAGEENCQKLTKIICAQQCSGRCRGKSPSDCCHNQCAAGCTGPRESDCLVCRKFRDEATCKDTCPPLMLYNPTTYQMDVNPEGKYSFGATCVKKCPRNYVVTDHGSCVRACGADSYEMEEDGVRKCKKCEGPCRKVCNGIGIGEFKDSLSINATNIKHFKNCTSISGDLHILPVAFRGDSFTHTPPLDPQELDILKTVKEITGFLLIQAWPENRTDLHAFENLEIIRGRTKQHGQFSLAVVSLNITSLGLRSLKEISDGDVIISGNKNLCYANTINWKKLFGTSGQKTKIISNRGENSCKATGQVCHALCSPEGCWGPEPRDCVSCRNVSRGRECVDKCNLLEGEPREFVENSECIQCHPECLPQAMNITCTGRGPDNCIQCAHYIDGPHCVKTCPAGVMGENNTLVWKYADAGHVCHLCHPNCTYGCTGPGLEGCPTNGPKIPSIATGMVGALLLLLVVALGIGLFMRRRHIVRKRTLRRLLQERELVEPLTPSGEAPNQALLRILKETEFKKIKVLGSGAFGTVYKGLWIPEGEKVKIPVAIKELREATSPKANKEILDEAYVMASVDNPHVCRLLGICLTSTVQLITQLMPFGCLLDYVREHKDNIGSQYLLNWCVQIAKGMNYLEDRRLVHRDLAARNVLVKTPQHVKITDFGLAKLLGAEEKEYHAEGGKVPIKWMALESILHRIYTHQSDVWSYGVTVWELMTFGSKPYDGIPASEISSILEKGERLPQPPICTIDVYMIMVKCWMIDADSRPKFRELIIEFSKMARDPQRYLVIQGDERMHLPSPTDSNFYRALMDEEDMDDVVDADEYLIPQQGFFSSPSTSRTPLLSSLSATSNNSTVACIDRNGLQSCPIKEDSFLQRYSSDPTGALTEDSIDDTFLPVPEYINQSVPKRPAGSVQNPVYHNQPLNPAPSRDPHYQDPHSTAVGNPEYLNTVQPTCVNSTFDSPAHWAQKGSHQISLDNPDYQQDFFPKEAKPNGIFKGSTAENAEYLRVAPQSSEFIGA

[10] = po, 37.5 mg/day, patients, oral 37.5 mg/day, Day 1 (n = 7), mean ± SD
[11] = po, 37.5 mg/day, patients, oral 37.5 mg/day, Day 28 (n = 5), mean ± SD
[12] = patients, oral 37.5 mg/day, Day 28 (n = 5), mean ± SD
[13] = patients, oral 50 mg/day, Day 28 (n = 4), mean ± SD

For Cc1ccsc1C(=O)Nc1cc(CN2CCN(C(=O)CO)CC2)ccc1/C=C/c1n[nH]c2ccccc12 [KW‐2450], the inhibition at 0.1 µM (IR) was 95.6%, the fraction unbound at 6 h [1] was 0.009 to 0.016 and the GI50 [2] was 0.38 µM. It also gave an inhibition at 0.1 µM (AurB) of 76.8%, a half-life ([3]; oral, 50 mg, Mean elimination half‐life, range across dose levels and day measured, patients, 37.5 and 50 mg, days 1 and 28) of 9.74 to 13 h and a concentration at 1 day ([3]; po, 37.5 mg/day) of 0.608 µg/mL. The concentration at 28 day ([3]; po, 37.5 mg/day) was 0.89 µg/mL, the Cmax [3, 10] was 2.33 ± 0.921 µg/mL and the Cmax [3, 11] was 2.37 ± 1.01 µg/mL. The Tmax [3, 10] was 2.29 ± 0.95 h, the Tmax [3, 11] was 1.99 ± 1.22 h and the Vd/F ([3]; po, 37.5 mg/day, patients, oral 37.5 mg/day, Day 1, n = 5, mean ± SD) was 19.6 ± 2.91 L. It also gave a Vd/F ([3]; po, 37.5 mg/day, patients, oral 37.5 mg/day, Day 28, n = 4, mean ± SD) of 23.7 ± 3.89 L, a half-life ([3]; po, 37.5 mg/day, t 1/2, patients, oral 37.5 mg/day, Day 1, n = 5, mean ± SD) of 10.1 ± 3.08 h and a half-life ([3]; po, 37.5 mg/day, t 1/2, patients, oral 37.5 mg/day, Day 28, n = 4, mean ± SD) of 9.74 ± 2.69 h. The concentration at 1 day ([3]; po, 50 mg/day) was 0.671 µg/mL, the concentration at 28 day ([3]; po, 50 mg/day) was 0.701 µg/mL and the “Mean maximum plasma concentration, molar equivalent” value ([3]; patients, 37.5 mg/day, days 1 and 28) was 3385 to 3440 nmol/L. For the same compound, the “Mean elimination half‐life, range across dose levels and day measured” value ([3]; patients, 37.5 and 50 mg, days 1 and 28) was 10 to 13 h, the “C min (trough plasma concentration)” value ([3]; patients, oral 37.5 mg/day, Day 1 (n = 7), mean ± SD) was 0.608 ± 0.679 µg/mL and the CL/F ([3]; patients, oral 37.5 mg/day, Day 1, n = 5, mean ± SD) was 1.45 ± 0.53 L/h. For the same compound, the “C min (trough plasma concentration)” value [3, 12] was 0.89 ± 1.173 µg/mL, the CL/F [3, 12] was 1.56 ± 0.88 L/h and the “R, accumulation ratio (AUC0–24 on day 28/AUC0–24 on day 1)” value [3, 12] was 1.57 and 1.57 ± 0.80. The “C min (trough plasma concentration)” value ([3]; patients, oral 50 mg/day, Day 1 (n = 6), mean ± SD) was 0.671 ± 0.517 µg/mL, the CL/F ([3]; patients, oral 50 mg/day, Day 1, n = 5, mean ± SD) was 1.48 ± 0.97 L/h and the “C min (trough plasma concentration)” value [3, 13] was 0.701 ± 0.462 µg/mL. The CL/F [3, 13] was 1.69 ± 0.47 L/h, the “R, accumulation ratio (AUC0–24 on day 28/AUC0–24 on day 1)” value [3, 13] was 1.27 and 1.27 ± 0.37 and the “Inhibition of insulin‐induced tyrosine phosphorylation of IR” value [4] was “significant degree of inhibition”. For the same compound, the “Inhibition at 100 nmol/L” value (Jak2; Jak2, 100 nmol/L) was 93.4%, the inhibition at 0.1 µM (Jak2; read-out: Inhibition at 100 nmol/L, Jak2, 100 nmol/L) was > 90% and the “Inhibition of IGF‐1‐induced tyrosine phosphorylation of IGF‐1R” value [5] was “complete inhibition”. The “Inhibitory activity against phosphorylation of Erk” value [6] was “without any inhibitory activity”, the inhibition at 0.1 µM (IGF‐1R) was 94.1% and the “Inhibition at 100 nmol/L” value (p381) was “–2.5%”. For the same compound, the inhibition at 0.1 µM (Src) was 53.8%, the inhibition at 0.1 µM [7] was > 90% and the “Median progression‐free survival” value (advanced solid tumors; 37.5 mg/day) was 65.0 days. For the same compound, the “Patients with stable disease” value (advanced solid tumors; 37.5 mg/day) was 1 n, the “Median progression‐free survival” value (advanced solid tumors; 50 mg/day) was 141 days and the “Patients with stable disease” value (advanced solid tumors; 50 mg/day) was 3 n. The “Complete or partial responses” value (advanced solid tumors; 10 patients evaluable for response) was “no complete or partial responses”, the “Patients with stable disease” value (advanced solid tumors; 10 patients evaluable for response, both doses) was 40% and the “Median progression‐free survival” value (advanced solid tumors; overall) was 66.5 days. For the same compound, the “Correlation of degree of in vitro inhibition with that induced by anti‐IGF‐1 antibody KM1468” value [8] was “highly correlated”, the inhibition at 0.1 µM (focal adhesion kinase) was > 90% and the “Inhibition at 100 nmol/L” value (TrkA; TrkA, 100 nmol/L) was 101.1%. The inhibition at 0.1 µM (TrkA; read-out: Inhibition at 100 nmol/L, TrkA, 100 nmol/L) was > 90%, the “Inhibition at 100 nmol/L” value (Btc) was 63.2% and the “Inhibition of phosphorylation of AKT downstream to IGF‐1R or IR” value [9] was “inhibited phosphorylation of AKT”. It also gave an inhibition at 0.1 µM (EGFR) of 2.5%.
